{"source": "ChEMBL document CHEMBL1240327", "about": "“Small molecules enhance autophagy and reduce toxicity in Huntington's disease models” (Nat Chem Biol, 2007)", "key": {"Saccharomyces cerevisiae [1]": {"test_system": "Saccharomyces cerevisiae", "assay": "Inhibition of 50 nM rapamycin-mediated cytostatic effect in yeast BY4742 after 48 to 96 hrs", "assay_type": "functional, organism-based"}, "Saccharomyces cerevisiae [2]": {"test_system": "Saccharomyces cerevisiae", "assay": "Inhibition of rapamycin-mediated cytostatic effect in yeast RM11-1a after 48 to 96 hrs", "assay_type": "functional"}, "Saccharomyces bayanus [3]": {"test_system": "Saccharomyces bayanus", "assay": "Inhibition of rapamycin-mediated cytostatic effect in Saccharomyces bayanus after 48 to 96 hrs", "assay_type": "functional"}, "Saccharomyces mikatae [4]": {"test_system": "Saccharomyces mikatae", "assay": "Inhibition of rapamycin-mediated cytostatic effect in Saccharomyces mikatae after 48 to 96 hrs", "assay_type": "functional"}, "Saccharomyces paradoxus [5]": {"test_system": "Saccharomyces paradoxus", "assay": "Inhibition of rapamycin-mediated cytostatic effect in Saccharomyces paradoxus after 48 to 96 hrs", "assay_type": "functional"}, "Saccharomyces cerevisiae [6]": {"test_system": "Saccharomyces cerevisiae", "assay": "Inhibition of 25 nM rapamycin-mediated cytostatic effect in yeast BY4742 at sub-lethal concentration after 48 to 96 hrs", "assay_type": "functional, organism-based"}, "PC-12 [7]": {"test_system": "PC-12", "assay": "Enhancement of autophagy in rat PC12 cells assessed as decrease in alpha-synuclein A53T mutant level at 43 uM by immunoblotting", "assay_type": "functional, cell-based", "method_in_brief": "(§1)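 Stable PC12 line with doxycycline-inducible HA-tagged A53T α-synuclein; induced with 1 μg/ml doxycycline for 48 h, then doxycycline removed. Compounds added during the 24 h switch-off period, from 5 mg ml⁻¹ DMSO stock diluted 1:20000, 1:4000 or 1:400. HA immunoblot, densitometry relative to actin; control set to 100 %; three independent experiments, factorial ANOVA.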"}, "[8]": {"assay": "Cytotoxicity against african green monkey COS7 cells at 43 uM after 24 hrs by FACS analysis", "assay_type": "cell-based", "conditions": "chlorocebus aethiops, cos-7, 24 h"}, "[9]": {"biological_target": "Huntingtin (Homo sapiens) (UniProt P42858)", "assay": "Inhibition of EGFP-tagged huntingtin aggregation expressed in african green monkey COS7 cells at 43 uM after 48 hrs by […]", "assay_type": "cell-based", "conditions": "COS-7"}, "[10]": {"biological_target": "Huntingtin (Homo sapiens) (UniProt P42858)", "assay": "Inhibition of EGFP-tagged huntingtin expressed in african green monkey COS7 cells assessed as protection against protein-induced cell death at 43 uM after 48 hrs […]", "assay_type": "cell-based", "conditions": "COS-7", "method_in_brief": "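COS-7 cells transfected 4 h with EGFP-tagged huntingtin exon 1 (74 polyQ), then treated for 48 h. About 200 EGFP-positive cells were scored by fluorescence microscopy for aggregates; DAPI-stained nuclei with apoptotic morphology were counted as dead. Triplicate, scorer blinded. Results given as odds ratios vs DMSO (set to 1) with 95 % CI by logistic regression.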"}, "[11]": {"biological_target": "Huntingtin (Mus musculus) (UniProt P42859)", "sequence (P42859 whole entry)": "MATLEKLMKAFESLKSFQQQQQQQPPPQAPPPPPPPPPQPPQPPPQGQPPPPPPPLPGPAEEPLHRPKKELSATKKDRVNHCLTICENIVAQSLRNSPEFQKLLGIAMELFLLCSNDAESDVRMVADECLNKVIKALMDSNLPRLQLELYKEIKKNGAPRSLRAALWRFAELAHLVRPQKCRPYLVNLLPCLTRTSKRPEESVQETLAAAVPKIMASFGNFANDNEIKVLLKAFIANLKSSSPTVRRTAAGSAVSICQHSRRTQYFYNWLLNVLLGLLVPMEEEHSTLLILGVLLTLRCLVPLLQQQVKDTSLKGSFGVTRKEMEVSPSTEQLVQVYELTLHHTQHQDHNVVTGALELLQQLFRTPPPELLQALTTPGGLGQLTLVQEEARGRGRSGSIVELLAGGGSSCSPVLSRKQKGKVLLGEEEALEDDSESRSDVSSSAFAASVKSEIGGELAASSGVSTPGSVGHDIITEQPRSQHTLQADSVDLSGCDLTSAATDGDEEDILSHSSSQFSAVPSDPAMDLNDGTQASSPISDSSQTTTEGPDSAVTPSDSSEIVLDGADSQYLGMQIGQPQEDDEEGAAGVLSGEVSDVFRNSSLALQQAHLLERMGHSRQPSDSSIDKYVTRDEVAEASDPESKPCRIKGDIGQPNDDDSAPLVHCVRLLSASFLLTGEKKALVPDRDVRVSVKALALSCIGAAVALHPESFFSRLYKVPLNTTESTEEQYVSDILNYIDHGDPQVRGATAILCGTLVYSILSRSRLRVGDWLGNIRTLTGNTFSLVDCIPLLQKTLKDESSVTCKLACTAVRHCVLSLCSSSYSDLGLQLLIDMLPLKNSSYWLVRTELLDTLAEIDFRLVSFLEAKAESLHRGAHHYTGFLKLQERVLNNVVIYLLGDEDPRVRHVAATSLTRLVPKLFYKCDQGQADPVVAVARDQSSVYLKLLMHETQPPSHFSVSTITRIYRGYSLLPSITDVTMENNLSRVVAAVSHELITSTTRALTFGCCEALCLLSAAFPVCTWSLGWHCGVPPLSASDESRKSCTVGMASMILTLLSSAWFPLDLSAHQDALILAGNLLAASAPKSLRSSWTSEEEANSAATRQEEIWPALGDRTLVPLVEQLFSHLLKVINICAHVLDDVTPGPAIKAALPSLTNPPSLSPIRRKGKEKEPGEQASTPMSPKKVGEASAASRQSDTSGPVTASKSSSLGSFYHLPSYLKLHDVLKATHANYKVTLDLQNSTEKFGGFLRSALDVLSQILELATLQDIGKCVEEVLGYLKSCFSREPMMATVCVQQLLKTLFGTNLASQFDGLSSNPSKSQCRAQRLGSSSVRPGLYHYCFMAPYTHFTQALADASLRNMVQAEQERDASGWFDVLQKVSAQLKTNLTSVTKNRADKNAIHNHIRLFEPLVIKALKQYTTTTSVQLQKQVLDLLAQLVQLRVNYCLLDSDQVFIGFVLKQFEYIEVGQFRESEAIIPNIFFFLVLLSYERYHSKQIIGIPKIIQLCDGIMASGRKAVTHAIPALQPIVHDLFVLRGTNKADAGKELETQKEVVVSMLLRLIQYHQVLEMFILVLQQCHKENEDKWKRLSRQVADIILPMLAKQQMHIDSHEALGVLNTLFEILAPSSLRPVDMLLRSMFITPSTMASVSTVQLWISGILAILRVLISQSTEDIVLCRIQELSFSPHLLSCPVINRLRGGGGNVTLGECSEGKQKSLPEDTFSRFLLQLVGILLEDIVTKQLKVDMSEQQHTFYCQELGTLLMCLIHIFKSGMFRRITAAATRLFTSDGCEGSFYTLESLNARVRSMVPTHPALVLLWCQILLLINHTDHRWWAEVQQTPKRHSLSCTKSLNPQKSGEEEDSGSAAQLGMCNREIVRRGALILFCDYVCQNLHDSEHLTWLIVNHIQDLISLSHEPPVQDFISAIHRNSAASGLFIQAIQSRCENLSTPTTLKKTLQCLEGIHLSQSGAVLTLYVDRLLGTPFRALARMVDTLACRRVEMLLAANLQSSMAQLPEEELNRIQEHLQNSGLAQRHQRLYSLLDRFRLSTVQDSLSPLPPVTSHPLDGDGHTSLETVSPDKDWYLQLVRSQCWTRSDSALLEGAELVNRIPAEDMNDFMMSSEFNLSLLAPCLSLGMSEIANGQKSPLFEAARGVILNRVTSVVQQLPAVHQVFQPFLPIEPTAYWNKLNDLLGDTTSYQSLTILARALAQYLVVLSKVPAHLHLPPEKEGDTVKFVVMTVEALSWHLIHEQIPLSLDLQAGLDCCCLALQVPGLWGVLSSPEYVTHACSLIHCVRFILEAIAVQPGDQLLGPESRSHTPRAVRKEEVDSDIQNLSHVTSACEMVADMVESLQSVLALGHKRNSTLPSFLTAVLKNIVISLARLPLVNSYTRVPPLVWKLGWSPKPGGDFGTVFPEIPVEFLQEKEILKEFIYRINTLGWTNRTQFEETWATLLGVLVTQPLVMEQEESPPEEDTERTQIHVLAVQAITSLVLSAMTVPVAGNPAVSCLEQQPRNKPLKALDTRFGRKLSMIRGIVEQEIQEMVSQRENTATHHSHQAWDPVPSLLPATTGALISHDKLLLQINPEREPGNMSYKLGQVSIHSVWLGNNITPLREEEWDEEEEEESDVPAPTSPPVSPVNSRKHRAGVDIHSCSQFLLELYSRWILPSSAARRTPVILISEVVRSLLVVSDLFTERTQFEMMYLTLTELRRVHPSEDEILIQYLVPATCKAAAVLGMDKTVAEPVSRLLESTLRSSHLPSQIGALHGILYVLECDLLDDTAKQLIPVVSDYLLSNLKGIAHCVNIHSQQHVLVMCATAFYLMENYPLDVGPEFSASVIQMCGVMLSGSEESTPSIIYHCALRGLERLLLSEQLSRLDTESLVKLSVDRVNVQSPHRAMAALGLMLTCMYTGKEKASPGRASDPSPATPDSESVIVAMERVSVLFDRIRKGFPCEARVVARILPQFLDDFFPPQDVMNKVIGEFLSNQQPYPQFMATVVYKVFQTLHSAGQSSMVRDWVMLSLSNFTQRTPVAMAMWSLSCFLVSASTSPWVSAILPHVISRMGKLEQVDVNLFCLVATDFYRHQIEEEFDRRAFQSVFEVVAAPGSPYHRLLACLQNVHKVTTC", "assay": "Inhibition of EGFP-tagged huntingtin aggregation in MEF harboring Atg5 gene at 47 uM after 48 hrs by Western blot analysis"}, "[12]": {"biological_target": "Huntingtin (Mus musculus) (UniProt P42859)", "assay": "Inhibition of EGFP-tagged huntingtin aggregation in MEF harboring Atg5 gene at 43 uM after 48 hrs by Western blot analysis"}, "[13]": {"biological_target": "Huntingtin (Mus musculus) (UniProt P42859)", "assay": "Inhibition of EGFP-tagged huntingtin aggregation in Atg5-deficient MEF at 47 uM after 48 hrs by Western blot analysis"}, "[14]": {"biological_target": "Huntingtin (Mus musculus) (UniProt P42859)", "assay": "Inhibition of EGFP-tagged huntingtin aggregation in Atg5-deficient MEF at 43 uM after 48 hrs by […]"}, "HeLa [15]": {"test_system": "HeLa", "assay": "Induction of autophagy in human HeLa cells harboring MAP1LC3 gene at 43 uM after 24 hrs by DAPI staining-based fluorescence microscopy", "assay_type": "functional, cell-based", "method_in_brief": "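Stable EGFP-LC3 HeLa cells treated 24 h. EGFP-positive autophagic vesicles were imaged by confocal microscopy with DAPI nuclear counterstain.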"}, "HeLa [16]": {"test_system": "HeLa", "assay": "Increase in MAP1LC3 level in bafilomycin A1-treated human HeLa cells at 43 uM treated fro 24 hrs before bafilomycin A1 challenge by immunoblotting analysis", "assay_type": "functional, cell-based", "method_in_brief": "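HeLa cells stably expressing EGFP-LC3 were pretreated with compound for 24 h, then given 200 nM bafilomycin A1 for 4 h. EGFP-LC3-II was measured by anti-EGFP immunoblot with densitometry relative to actin, from three independent experiments.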"}, "Drosophila melanogaster [17]": {"test_system": "Drosophila melanogaster", "assay": "Neuroprotective activity in Drosophila melanogaster Huntington's disease model harboring huntington protein mutant assessed as protection against neurodegeneration at 200 uM", "assay_type": "functional, organism-based"}, "Drosophila melanogaster [18]": {"test_system": "Drosophila melanogaster", "assay": "Toxicity against Drosophila melanogaster Huntington's disease model at 200 uM", "assay_type": "organism-based", "conditions": "in vivo"}, "[19]": {"biological_target": "Serine/threonine-protein kinase mTOR (Homo sapiens) (UniProt P42345)", "assay": "Inhibition of mTOR phosphorylation expressed in african green monkey COS7 cells at 43 uM by Western blot analysis", "assay_type": "cell-based", "conditions": "COS-7"}, "COS-7 [20]": {"test_system": "COS-7", "assay": "Effect on ATg6 level in african green monkey COS7 cells at 43 uM after 24 hrs by immunoblotting", "assay_type": "functional, cell-based", "conditions": "Chlorocebus aethiops"}, "COS-7 [21]": {"test_system": "COS-7", "assay": "Effect on ATg5 level in african green monkey COS7 cells at 43 uM after 24 hrs by immunoblotting", "assay_type": "functional, cell-based", "conditions": "Chlorocebus aethiops"}, "COS-7 [22]": {"test_system": "COS-7", "assay": "Effect on ATg7 level in african green monkey COS7 cells at 43 uM after 24 hrs by immunoblotting", "assay_type": "functional, cell-based", "conditions": "Chlorocebus aethiops"}, "COS-7 [23]": {"test_system": "COS-7", "assay": "Effect on ATg12 level in african green monkey COS7 cells at 43 uM after 24 hrs by immunoblotting", "assay_type": "functional, cell-based", "conditions": "Chlorocebus aethiops"}, "COS-7 [24]": {"test_system": "COS-7", "assay": "Increase in conjugated Atg12-Atg5 level in african green monkey COS7 cells at 43 uM after 24 hrs by immunoblotting", "assay_type": "functional, cell-based", "conditions": "Chlorocebus aethiops"}, "HeLa [25]": {"test_system": "HeLa", "assay": "Inhibition of proteasome activity in human HeLa cells assessed as induction of ubiquitinG76V-EGFP reporter level at 43 uM after 24 hrs by immunoblotting"}, "PC-12 [26]": {"test_system": "PC-12", "assay": "Enhancement of rapamycin-induced clearance of alpha-synuclein A53T mutant protein in rat PC12 cells at 43 uM after 8 hrs by immunoblotting", "assay_type": "functional, cell-based", "method_in_brief": "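Inducible PC12 A53T α-synuclein line (1 μg/ml doxycycline, 48 h, then switched off). Compound given alone or with 0.2 μM rapamycin over an 8 h switch-off period. Read-out is anti-HA immunoblot with densitometry relative to actin, n=3, control as 100 %.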"}, "[27]": {"biological_target": "Huntingtin (Homo sapiens) (UniProt P42858)", "assay": "Inhibition of EGFP-tagged huntingtin aggregation expressed in african green monkey COS7 cells at 43 uM after 24 hrs by […] in presence of 0.2 uM rapamycin", "assay_type": "cell-based", "conditions": "COS-7"}, "Saccharomyces cerevisiae [28]": {"test_system": "Saccharomyces cerevisiae", "assay": "Enhancement of 20 nM rapamycin-mediated cytostatic effect in yeast BY4742 after 48 to 96 hrs", "assay_type": "functional, organism-based"}, "Saccharomyces cerevisiae [29]": {"test_system": "Saccharomyces cerevisiae", "assay": "Enhancement of rapamycin-mediated cytostatic effect in yeast RM11-1a after 48 to 96 hrs", "assay_type": "functional"}, "Saccharomyces bayanus [30]": {"test_system": "Saccharomyces bayanus", "assay": "Enhancement of rapamycin-mediated cytostatic effect in Saccharomyces bayanus after 48 to 96 hrs", "assay_type": "functional"}, "Saccharomyces mikatae [31]": {"test_system": "Saccharomyces mikatae", "assay": "Enhancement of rapamycin-mediated cytostatic effect in Saccharomyces mikatae after 48 to 96 hrs", "assay_type": "functional"}, "Saccharomyces paradoxus [32]": {"test_system": "Saccharomyces paradoxus", "assay": "Enhancement of rapamycin-mediated cytostatic effect in Saccharomyces paradoxus after 48 to 96 hrs", "assay_type": "functional"}, "PC-12 [33]": {"test_system": "PC-12", "assay": "Enhancement of autophagy in rat PC12 cells assessed as decrease in alpha-synuclein A53T mutant level at 5 mg/ml by densitometry", "assay_type": "functional, cell-based", "method_in_brief": "as §1"}, "PC-12 [34]": {"test_system": "PC-12", "assay": "Enhancement of autophagy in rat PC12 cells assessed as decrease in alpha-synuclein A53T mutant level at 47 uM by immunoblotting", "assay_type": "functional, cell-based", "method_in_brief": "as §1"}}, "note": "The source made the active and inactive calls. The rule behind the calls is not given here.", "data": [{"smiles": "O=C1C(Nc2ccccc2)=CC(=O)c2ncccc21", "values": [{"measurement": "EC50", "setting": "Saccharomyces cerevisiae [1]", "result": 10.4, "unit": "µM"}, {"measurement": "inhibition", "setting": "Saccharomyces cerevisiae [2]", "result": "Active"}, {"measurement": "inhibition", "setting": "Saccharomyces bayanus [3]", "result": "Active"}, {"measurement": "inhibition", "setting": "Saccharomyces mikatae [4]", "result": "Active"}, {"measurement": "inhibition", "setting": "Saccharomyces paradoxus [5]", "result": "Active"}]}, {"smiles": "COc1ccc(C[C@H]2NC[C@H](O)[C@H]2OC(C)=O)cc1", "values": [{"measurement": "inhibition", "setting": "Saccharomyces cerevisiae [6]", "result": "inactive"}]}, {"smiles": "C/C(=C/C(=O)c1ccc(Cl)cc1)Nc1cccc(O)c1", "values": [{"measurement": "Activity", "setting": "PC-12 [7]", "result": "Active"}, {"measurement": "Activity", "setting": "[8]", "result": "Non-toxic"}, {"measurement": "inhibition", "setting": "[9]", "result": "Active"}, {"measurement": "inhibition", "setting": "[10]", "result": "Active"}, {"measurement": "inhibition", "setting": "[11]", "result": "inactive"}, {"measurement": "inhibition", "setting": "[12]", "result": "Active"}, {"measurement": "inhibition", "setting": "[13]", "result": "inactive"}, {"measurement": "inhibition", "setting": "[14]", "result": "Active"}, {"measurement": "Activity", "setting": "HeLa [15]", "result": "Active"}, {"measurement": "Activity", "setting": "HeLa [16]", "result": "Active"}, {"measurement": "Activity", "setting": "Drosophila melanogaster [17]", "result": "Active"}, {"measurement": "Activity", "setting": "Drosophila melanogaster [18]", "result": "Non-toxic"}, {"measurement": "inhibition", "setting": "[19]", "result": "inactive"}, {"measurement": "Activity", "setting": "COS-7 [20]", "result": "inactive"}, {"measurement": "Activity", "setting": "COS-7 [21]", "result": "inactive"}, {"measurement": "Activity", "setting": "COS-7 [22]", "result": "inactive"}, {"measurement": "Activity", "setting": "COS-7 [23]", "result": "inactive"}, {"measurement": "Activity", "setting": "COS-7 [24]", "result": "inactive"}, {"measurement": "inhibition", "setting": "HeLa [25]", "result": "inactive"}, {"measurement": "Activity", "setting": "PC-12 [26]", "result": "Active"}, {"measurement": "inhibition", "setting": "[27]", "result": "Active"}, {"measurement": "EC50", "setting": "Saccharomyces cerevisiae [28]", "result": 17.4, "unit": "µM"}, {"measurement": "Activity", "setting": "Saccharomyces cerevisiae [29]", "result": "Active"}, {"measurement": "Activity", "setting": "Saccharomyces bayanus [30]", "result": "Active"}, {"measurement": "Activity", "setting": "Saccharomyces mikatae [31]", "result": "Active"}, {"measurement": "Activity", "setting": "Saccharomyces paradoxus [32]", "result": "Active"}, {"measurement": "Activity", "setting": "PC-12 [33]", "result": "Active"}, {"measurement": "Activity", "setting": "PC-12 [34]", "result": "Active"}]}]}
